Results: ChEMBL document CHEMBL4038284, “Synthesis of novel quinoline-based 4,5-dihydro-1H-pyrazoles as potential anticancer, antifungal, antibacterial and antiprotozoal agents” (Eur J Med Chem, 2017)
≈ marks a conversion by molar mass, not a printed value.

Tests used:
Trypanosoma cruzi = test: Antitrypanosomal activity against Trypanosoma cruzi Tulahuen intracellular amastigote harboring LacZ infected in human U937 cells after 72 hrs by CPRG/Nonidet reagent based spectrophotometric method; assay type: functional, cell-based; details: U-937, 72 h
Procedure, shortened: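 U-937 cells at 2.5 × 10^5 cells/mL in RPMI-1640 with 10% serum and 0.1 µg/mL PMA were infected with β-galactosidase-transfected Tulahuen epimastigotes at 5 parasites per cell. Infected cells were exposed to 50, 12.5, 3.125 and 0.78 µg/mL for 72 h. CPRG (100 uM) and 0.1% Nonidet P-40 were added for 3 h, read at 570 nm. EC50 by Probit. Triplicate, at least two experiments; benznidazole as reference.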

Candida albicans [1] = test: Growth inhibition of Candida albicans ATCC 10231 at 250 ug/ml incubated for 48 hrs under dark condition by broth microdilution method relative to control; assay type: functional; details: ATCC 10231, 48 h, read-out: GI
Procedure, shortened: (§1)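 CLSI M27-A3 broth microdilution in RPMI-1640, DMSO ≤1%. Inoculum 1-5 × 10^3 CFU/mL. Incubated 48 h at 30 °C, dark. % inhibition = 100 − (OD405 test − sterility control)/(OD405 growth control − sterility control), with growth and sterility control wells. Triplicate.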

Candida albicans [2] = test: Antifungal activity against Candida albicans ATCC 10231 incubated for 48 hrs under dark condition by broth microdilution method; assay type: functional; details: ATCC 10231, 48 h
Procedure, shortened: (§2)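 CLSI M27-A3 broth microdilution in RPMI-1640, DMSO ≤1%, compounds at 250-0.98 µg/mL final. Inoculum 1-5 × 10^3 CFU/mL. Incubated 48 h at 30 °C in a moist dark chamber, read at OD405. MIC80 and MIC50 taken from % inhibition dose-response curves (mean ± SEM, triplicate). Amphotericin B was the positive control.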

Candida albicans [3] = test: Growth inhibition of Candida albicans ATCC 10231 at 7.8 ug/ml incubated for 48 hrs under dark condition by broth microdilution method relative to control; assay type: functional; details: ATCC 10231, 48 h, read-out: GI; procedure, shortened: as §1
Klebsiella pneumoniae [4] = test: Antibacterial activity against carbapenemase positive Klebsiella pneumoniae BAA 1705 after 24 hrs by resazurin dye based microdilution assay; assay type: functional; details: BAA 1705, 24 h
Procedure, shortened: (§3)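 MIC taken as the lowest concentration giving visible inhibition and/or by resazurin (1 mg/mL). Gentamicin was the control. Run in duplicate, repeated at least three times.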

Neisseria gonorrhoeae = test: Antibacterial activity against beta lactamase positive Neisseria gonorrhoeae ATCC 31426 by oxidase test; assay type: functional
Procedure, shortened: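 Agar dilution MIC on GC agar with 1% isovitalex containing increasing compound concentrations. Plates inoculated with about 1×10^4 CFU (5 µL). MIC is the lowest concentration that inhibited growth, with growth confirmed by oxidase test. Run in duplicate, repeated at least three times.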

Klebsiella pneumoniae [5] = test: Antibacterial activity against ESBL positive Klebsiella pneumoniae ATCC 700603 after 24 hrs by resazurin dye based microdilution assay; assay type: functional; details: Klebsiella pneumoniae, 700603, 24 h; procedure, shortened: as §3
Cryptococcus neoformans [6] = test: Growth inhibition of Cryptococcus neoformans ATCC 32264 at 125 ug/ml incubated for 48 hrs under dark condition by broth microdilution method relative to control; assay type: functional; details: ATCC 32264, 48 h, read-out: GI; procedure, shortened: as §1
Candida albicans [7] = test: Growth inhibition of Candida albicans ATCC 10231 at 62.5 ug/ml incubated for 48 hrs under dark condition by broth microdilution method relative to control; assay type: functional; details: ATCC 10231, 48 h, read-out: GI; procedure, shortened: as §1
Candida albicans [8] = test: Growth inhibition of Candida albicans ATCC 10231 at 3.4 ug/ml incubated for 48 hrs under dark condition by broth microdilution method relative to control; assay type: functional; details: ATCC 10231, 48 h, read-out: GI
Staphylococcus aureus [9] = test: Antibacterial activity against vancomycin-intermediate Staphylococcus aureus after 24 hrs by resazurin dye based microdilution assay; assay type: functional; procedure, shortened: as §3
Cryptococcus neoformans [10] = test: Growth inhibition of Cryptococcus neoformans ATCC 32264 at 250 ug/ml incubated for 48 hrs under dark condition by broth microdilution method relative to control; assay type: functional; details: ATCC 32264, 48 h, read-out: GI; procedure, shortened: as §1
Cryptococcus neoformans [11] = test: Growth inhibition of Cryptococcus neoformans ATCC 32264 at 15.62 ug/ml incubated for 48 hrs under dark condition by broth microdilution method relative to control; assay type: functional; details: ATCC 32264, 48 h, read-out: GI; procedure, shortened: as §1
Cryptococcus neoformans [12] = test: Growth inhibition of Cryptococcus neoformans ATCC 32264 at 62.5 ug/ml incubated for 48 hrs under dark condition by broth microdilution method relative to control; assay type: functional; details: ATCC 32264, 48 h, read-out: GI; procedure, shortened: as §1
Cryptococcus neoformans [13] = test: Growth inhibition of Cryptococcus neoformans ATCC 32264 at 7.8 ug/ml incubated for 48 hrs under dark condition by broth microdilution method relative to control; assay type: functional; details: ATCC 32264, 48 h, read-out: GI; procedure, shortened: as §1
Cryptococcus neoformans [14] = test: Growth inhibition of Cryptococcus neoformans ATCC 32264 at 3.4 ug/ml incubated for 48 hrs under dark condition by broth microdilution method relative to control; assay type: functional; details: ATCC 32264, 48 h, read-out: GI
U-937 = test: Cytotoxicity against human U937 cells after 72 hrs by MTT assay; assay type: cell-based; details: u-937, 72 h
Procedure, shortened: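 Exponentially growing U-937 at 1 × 10^5 cells/mL in RPMI-1640 with 10% FBS were exposed to 200, 50, 12.5 and 3.125 µg/mL for 72 h at 37 °C, 5% CO2. MTT for 3 h, stopped with isopropanol/SDS, formazan read at 570 nm, blank-corrected. LC50 by Probit from % viability against untreated cells. Triplicate, at least two independent experiments.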

Cryptococcus neoformans [15] = test: Antifungal activity against Cryptococcus neoformans ATCC 32264 incubated for 48 hrs under dark condition by broth microdilution method; assay type: functional; details: ATCC 32264, 48 h; procedure, shortened: as §2
Candida albicans [16] = test: Growth inhibition of Candida albicans ATCC 10231 at 125 ug/ml incubated for 48 hrs under dark condition by broth microdilution method relative to control; assay type: functional; details: ATCC 10231, 48 h, read-out: GI; procedure, shortened: as §1
Staphylococcus aureus [17] = test: Antibacterial activity against methicillin-sensitive Staphylococcus aureus ATCC 25923 after 24 hrs by resazurin dye based microdilution assay; assay type: functional; details: ATCC 25923, 24 h; procedure, shortened: as §3
Candida albicans [18] = test: Growth inhibition of Candida albicans ATCC 10231 at 31.25 ug/ml incubated for 48 hrs under dark condition by broth microdilution method relative to control; assay type: functional; details: ATCC 10231, 48 h, read-out: GI; procedure, shortened: as §1
Pseudomonas aeruginosa = test: Antibacterial activity against Pseudomonas aeruginosa ATCC 27853 after 24 hrs by resazurin dye based microdilution assay; assay type: functional; details: ATCC 27853, 24 h; procedure, shortened: as §3
Escherichia coli = test: Antibacterial activity against Escherichia coli ATCC 25922 after 24 hrs by resazurin dye based microdilution assay; assay type: functional; details: ATCC 25922, 24 h; procedure, shortened: as §3
Cryptococcus neoformans [19] = test: Growth inhibition of Cryptococcus neoformans ATCC 32264 at 31.25 ug/ml incubated for 48 hrs under dark condition by broth microdilution method relative to control; assay type: functional; details: ATCC 32264, 48 h, read-out: GI; procedure, shortened: as §1
Staphylococcus aureus [20] = test: Antibacterial activity against methicillin-resistant Staphylococcus aureus ATCC 43300 after 24 hrs by resazurin dye based microdilution assay; assay type: functional; details: ATCC 43300, 24 h
Procedure, shortened: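 Broth microdilution in Mueller Hinton broth, inoculum 5 × 10^5 – 8 × 10^5. Compound stocks diluted in MHB with 5% DMSO and 0.1% Tween 80. Incubation 24 h at 35-37 °C. MIC is the lowest concentration with visible growth inhibition and/or by resazurin (1 mg/mL) read-out. Gentamicin as control. Run in duplicate, replicated at least three times.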

Candida albicans [21] = test: Growth inhibition of Candida albicans ATCC 10231 at 15.62 ug/ml incubated for 48 hrs under dark condition by broth microdilution method relative to control; assay type: functional; details: ATCC 10231, 48 h, read-out: GI; procedure, shortened: as §1
Plasmodium falciparum = test: Antiplasmodial activity against chloroquine-sensitive Plasmodium falciparum 3D7 assessed as reduction in parasitic LDH activity after 48 hrs by Malstat reagent based […] method; assay type: functional; details: 3D7, 48 h
Procedure, shortened: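 Unsynchronized P. falciparum 3D7 at 0.5% parasitemia and 1% hematocrit in RPMI with 3% Albumax II. Exposed to 100, 25, 6.25 and 1.56 µg/mL for 48 h at 37 °C under 90% N2/5% CO2/5% O2. After three freeze-thaw cycles, LDH measured with Malstat and NBT/PES, 1 h in the dark, read at 650 nm. IC50 by Probit; triplicate, ≥2 experiments.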

Leishmania panamensis = test: Antileshmanial activity against EpiR/GFP fused Leishmania panamensis MHOM/CO/87/UA140 intracellular amastigotes infected in human […] cells after 72 hrs by flow cytometric method; assay type: functional, cell-based; details: MHOM/CO/87/UA140, 72 h
Procedure, shortened: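 PMA-treated U-937 cells (3 × 10^5 cells/mL) infected with stationary-phase GFP L. panamensis promastigotes (15:1), 3 h at 34 °C, then washed. After 24 h, compounds added at 50, 12.5, 3.125 and 0.78 µg/mL for 72 h at 37 °C. EC50 by Probit; triplicate, two experiments.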

Molecule `Cc1ccc(C2=NN(c3cc(Cl)cc(Cl)c3)C(c3cccc(Nc4ccnc5cc(Cl)ccc45)c3)C2)cc1` (stereo not given) has an EC50 (Trypanosoma cruzi) of 49.2 µg/mL (≈ 88.3 µM), an inhibition of growth at 250 µg/mL (Candida albicans [1]) of 17.9% and an MIC50 (Candida albicans [2]) of at least 250 µg/mL. The MIC80 (Candida albicans [2]) was at least 250 µg/mL, the inhibition of growth at 7.8 µg/mL (Candida albicans [3]) was 0% and the MIC (Klebsiella pneumoniae [4]) was over 1000 µg/mL. For the same molecule, the MIC (Neisseria gonorrhoeae) was over 1000 µg/mL, the MIC (Klebsiella pneumoniae [5]) was over 1000 µg/mL and the inhibition of growth at 125 µg/mL (Cryptococcus neoformans [6]) was 15.3%. The inhibition of growth at 62.5 µg/mL (Candida albicans [7]) was 0%, the inhibition of growth at 3.4 µg/mL (Candida albicans [8]) was 0% and the MIC (Staphylococcus aureus [9]) was over 1000 µg/mL. The inhibition of growth at 250 µg/mL (Cryptococcus neoformans [10]) was 40.9%, the inhibition of growth at 15.62 µg/mL (Cryptococcus neoformans [11]) was 1.85% and the inhibition of growth at 62.5 µg/mL (Cryptococcus neoformans [12]) was 8.02%. The inhibition of growth at 7.8 µg/mL (Cryptococcus neoformans [13]) was 1.15%, the inhibition of growth at 3.4 µg/mL (Cryptococcus neoformans [14]) was 0% and the LC50 (U-937) was over 200 µg/mL. For the same molecule, the MIC50 (Cryptococcus neoformans [15]) was at least 250 µg/mL, the MIC80 (Cryptococcus neoformans [15]) was at least 250 µg/mL and the inhibition of growth at 125 µg/mL (Candida albicans [16]) was 3.88%. The MIC (Staphylococcus aureus [17]) was over 1000 µg/mL, the inhibition of growth at 31.25 µg/mL (Candida albicans [18]) was 0% and the MIC (Pseudomonas aeruginosa) was over 1000 µg/mL. For the same molecule, the MIC (Escherichia coli) was over 1000 µg/mL, the inhibition of growth at 31.25 µg/mL (Cryptococcus neoformans [19]) was 6.71% and the MIC (Staphylococcus aureus [20]) was over 1000 µg/mL. It also gave an inhibition of growth at 15.62 µg/mL (Candida albicans [21]) of 0%, an EC50 (Plasmodium falciparum) of 65.2 µg/mL (≈ 117 µM) and an EC50 (Leishmania panamensis) of 18.1 µg/mL (≈ 32.5 µM).
